In PubChem BioAssay:
Calls of active or inactive are those of the source.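 The calls were made as follows, unless noted: active = inhibition at or above 50% at 10 µM; inactive = inhibition below 50%.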

How the values were obtained:
[1] = inhibitors of TNFa-induced NFkB p65 translocation, primary screen, imaging, HUVEC, MLSMR starter and 10KST1 sets (AID 438;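 active = inhibition above 20% together with a positive visual image hit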;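 also: compound added about 3h40 before a 20 min TNFalpha stimulation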;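 as to inhibition: signal is the nuclear over cytoplasmic p65 intensity ratio per well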); conditions: HUVEC TNFa-induced p65 nuclear translocation; cell count: measured here: nuclei count (cytotoxicity indicator), at 2.08 µM; inhibition: at 2 µM, stronger effect = higher value, 0% TNFa-plus-vehicle, 100% no-TNFa wells
[2] = inhibitors of mutant huntingtin aggregation, primary screen, imaging, exon1htt(103Q)mCFP cells, high-content imaging (AID 483;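 active = visual image review flags a hit and inhibition of aggregation exceeds 20%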;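 also: compound exposure lasted 3 days before fixation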;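 as to nuclei count: percent of the per-plate median nuclei count of sample wells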); conditions: exon1htt(103Q)mCFP cell line, aggregate imaging, at 2 µM; inhibition of aggregation: stronger effect = higher value; nuclei count: measured here: cell count, toxicity
[3] = inhibitors of E-selectin induction by TNFa, primary screen, imaging, HUVEC, immunofluorescence, MLSMR starter and 10KST1 sets (AID 487;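 active = visually confirmed hit in the image check and inhibition above 20%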;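 as to inhibition: signal is fraction of cell area covered by stained E-selectin grains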;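 as to nuclei count: 100% = median nuclei count of all wells on the same plate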); conditions: HUVEC TNFalpha-induced E-selectin immunofluorescence imaging, at 2 µM; inhibition: stronger effect = higher value; nuclei count: measured here: cell number, toxicity
[4] = molecular target: Voltage-gated potassium channel subunit beta-2 (Rattus norvegicus) (UniProt P62483); assay: KvBeta enzyme negative modulators, primary screen, biochemical, NADPH fluorescence (AID 622;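 active = fluorescence slope higher than the sample average by over 3 SD, cut at about -0.22 in these data, passing the limit was not always enough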;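 also: slope of raw intensity against log time taken from 70 to 1610 s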); conditions: recombinant KvBeta, 4-cyanobenzaldehyde reduction, at 10 µM, stronger effect = higher value
Chain of Voltage-gated potassium channel subunit beta-2 (Rattus norvegicus) (P62483 whole entry, looked up): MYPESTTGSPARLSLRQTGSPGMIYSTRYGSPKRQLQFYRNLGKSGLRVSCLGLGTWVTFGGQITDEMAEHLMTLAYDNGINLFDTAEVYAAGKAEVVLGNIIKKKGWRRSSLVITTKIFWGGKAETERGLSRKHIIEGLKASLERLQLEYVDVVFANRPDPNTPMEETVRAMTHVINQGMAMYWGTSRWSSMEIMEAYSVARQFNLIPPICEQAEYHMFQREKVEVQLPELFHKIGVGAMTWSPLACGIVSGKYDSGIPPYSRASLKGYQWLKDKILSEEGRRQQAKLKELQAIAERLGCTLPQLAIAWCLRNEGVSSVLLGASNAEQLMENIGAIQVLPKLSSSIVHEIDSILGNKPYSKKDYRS

[5] = molecular target: Voltage-gated potassium channel subunit beta-2 (Rattus norvegicus) (UniProt P62483); assay: KvBeta positive modulators, primary screen, biochemical, NADPH fluorescence (AID 623;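 active = NADPH fluorescence slope more negative than the mean of all samples by about 3 SD, 99.7% confidence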;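 also: fluorescence intensity change per second fitted from 20 to 320 s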); conditions: Recombinant KvBeta, NADPH fluorescence decrease slope, 10 min; at 10 µM; stronger effect = lower value
[6] = molecular target: Muscarinic acetylcholine receptor M4 (Homo sapiens) (UniProt P08173); assay: compounds altering M4/GIRK thallium flux, either direction, primary screen, M4 allosteric agonist project, cell-based, HEK293 M4/GIRK, BTC-AM (AID 625;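 active = fluorescence slope after compound addition differing from the mean of all tested samples at 99.7% confidence, mostly higher but some lower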;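 also: thallium influx through GIRK channels coupled to M4 in HEK293 cells with BTC-AM dye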); conditions: at 10 µM, actives lie on both sides
Chain of Muscarinic acetylcholine receptor M4 (Homo sapiens) (P08173 whole entry, looked up): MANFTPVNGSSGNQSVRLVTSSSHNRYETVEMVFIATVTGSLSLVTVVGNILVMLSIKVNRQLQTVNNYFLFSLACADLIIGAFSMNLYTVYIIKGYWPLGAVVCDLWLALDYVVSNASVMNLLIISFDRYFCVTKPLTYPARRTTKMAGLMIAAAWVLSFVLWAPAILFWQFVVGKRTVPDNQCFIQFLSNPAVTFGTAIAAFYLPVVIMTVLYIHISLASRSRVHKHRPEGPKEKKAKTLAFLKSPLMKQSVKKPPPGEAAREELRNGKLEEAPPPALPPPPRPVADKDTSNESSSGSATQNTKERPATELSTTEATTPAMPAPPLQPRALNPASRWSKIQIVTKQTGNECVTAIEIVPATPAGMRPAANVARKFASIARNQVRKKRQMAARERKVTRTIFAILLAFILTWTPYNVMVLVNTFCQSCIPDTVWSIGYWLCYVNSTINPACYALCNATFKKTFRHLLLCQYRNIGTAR
Procedure, shortened: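 assay system = HEK293 cells with M4 receptor and GIRK channels | medium = pH 7.3 thallium assay buffer | doses = 10 µM final, single point | timing = cells overnight at 37 °C, BTC-AM loading 1 h, reads 2 min total | signal = BTC-AM fluorescence, 1 Hz kinetic reads | read-out = post-addition slope, 15–24 s, of baseline-normalized fluorescence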

[7] = inhibitors of Sendai virus-induced IRF3 signaling, primary screen, TLR/RLR signaling modifier project, cell-based, Sendai virus stimulus, luciferase, 10K MLSCN set (AID 602276); conditions: HEK293 RL24 IRF3 luciferase reporter, at 10 µM, stronger effect = higher value;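 also: firefly luciferase from ISG56 promoter only with Renilla not read in this screen; 0% = Sendai virus plus DMSO and 100% = medium plus DMSO without virus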
[8] = inhibitors of poly I:C-induced TLR3 signaling, primary screen, cell-based, poly I:C stimulus, luciferase, 10K MLSCN set (AID 602277;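 active = inhibition of the reporter signal at or above 50%; inactive = inhibition below 50%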); conditions: HEK293-TLR3 RL24 IRF3 luciferase reporter, at 10 µM, stronger effect = higher value

SMILES | cell count [1] | inhibition [1] | inhibition of aggregation [2] | nuclei count [2] | inhibition [3] | nuclei count [3] | fluorescence slope [4] | NADPH fluorescence slope [5] | fluorescence slope [6] | inhibition [7] | inhibition [8]
O=C(CSc1nc2ccccc2o1)N1CCN(c2ccc(Cl)cc2)CC1 | 301 | -0.5% (inactive) | -13.9% (inactive) | 117% | -47% (inactive) | 124% | -0.576 (inactive) | -3.9e-05 (inactive) | 0.00749 (inactive) | 16.8% (inactive) | 7.29% (inactive)
Cc1cccn2cc(-c3ccccc3)nc12 | 394 | 1.7% (inactive) | -5.2% (inactive) | 103% | -36.2% (inactive) | 89.3% | -0.557 (inactive) | -1.4e-05 (inactive) | 0.00519 (inactive) | 2.94% (inactive) | -39.3% (inactive)
CCOC(=O)c1ccc(NC(=O)N2CCN(CCc3ccccc3)CC2)cc1 | 361 | 2.5% (inactive) | 18.6% (inactive) | 84.1% | 20.3% (inactive) | 75.8% | -0.475 (inactive) | -4.1e-05 (inactive) | 0.00422 (inactive) | 6.1% (inactive) | -14.9% (inactive)
CCN1C(=O)NC(c2cc(Br)ccc2OC)C(C(=O)OC)=C1C (stereo not drawn) | 451 | -13.1% (inactive) | 2.4% (inactive) | 92% | -25.6% (inactive) | 89.2% | -0.491 (inactive) | 3.4e-05 (inactive) | 0.00605 (inactive) | -1.28% (inactive) | 17.3% (inactive)
CC(C)(C)c1ccccc1NC(=O)c1cccnc1 | 224 | -5.6% (inactive) | 28.5% (inactive) | 91.8% | -81.8% (inactive) | 89.7% | -0.533 (inactive) | -2.2e-05 (inactive) | 0.00439 (inactive) | 15.7% (inactive) | 19.9% (inactive)
CCn1cc(C(=O)N2CCN(C(=O)c3ccco3)CC2)c2cc(OC)c(OC)cc2c1=O | 235 | -2.3% (inactive) | -10% (inactive) | 105% | -55.5% (inactive) | 121% | -0.515 (inactive) | 8.7e-05 (inactive) | 0.00709 (inactive) | 13.9% (inactive) | 15.4% (inactive)
COc1ccc2nc(NC(=O)C(NS(=O)(=O)c3cccs3)C(C)C)sc2c1 (stereo not drawn) | 365 | 0.9% (inactive) | -16.1% (inactive) | 97.8% | -222% (inactive) | 104% | -0.532 (inactive) | 1.5e-05 (inactive) | 0.00546 (inactive) | 17.4% (inactive) | 21% (inactive)
CCc1nc(SCC(=O)Nc2nccs2)c2oc3ccccc3c2n1 | 347 | 4% (inactive) | 12.5% (inactive) | 104% | -14.6% (inactive) | 116% | -0.283 (inactive) | -2.5e-06 (inactive) | 0.00667 (inactive) | 1.9% (inactive) | -8.08% (inactive)
COc1ccccc1C1/C(=C(\O)c2c(C)nc3c(C)cccn23)C(=O)C(=O)N1CCCN(C)C (stereo not drawn) | 530 | -2.6% (inactive) | -6.8% (inactive) | 110% | 35.1% (inactive) | 121% | -0.298 (inactive) | -5.5e-05 (inactive) | 0.00521 (inactive) | 10.7% (inactive) | 20.7% (inactive)
CC1(c2ccncc2)Nc2ccccc2-c2nc3ccccc3n21 (stereo not drawn) | 394 | -13.4% (inactive) | 6.2% (inactive) | 69.9% | -182% (inactive) | 122% | -0.454 (inactive) | -2.1e-05 (inactive) | 0.00581 (inactive) | 6.46% (inactive) | -10% (inactive)
CCC(Sc1ccc(C(=O)O)cc1)C(=O)O (stereo not drawn) | 319 | -1.8% (inactive) | -13.8% (inactive) | 110% | -40.5% (inactive) | 109% | -0.566 (inactive) | -2.4e-05 (inactive) | 0.0053 (inactive) | 1.75% (inactive) | 7.14% (inactive)
COc1ccccc1C(=O)Nc1ccc(S(=O)(=O)N2CCOCC2)cc1 | 353 | -6% (inactive) | 21.1% (inactive) | 61.9% | -85.7% (inactive) | 105% | -0.571 (inactive) | -5.6e-05 (inactive) | 0.00422 (inactive) | 10.8% (inactive) | 0.189% (inactive)
CC(C)(C)OC(=O)N1CC(O)CC1C(=O)OCC(=O)c1ccc(Cl)cc1 (stereo not drawn) | 445 | -7.4% (inactive) | 22.1% (inactive) | 105% | -22.9% (inactive) | 103% | -0.316 (inactive) | -6e-05 (inactive) | 0.00558 (inactive) | 8.08% (inactive) | 19.4% (inactive)
CCOc1ccccc1Nc1ncnc2ccccc12 | 394 | 9.3% (inactive) | 8% (inactive) | 93.2% | -40.8% (inactive) | 120% | -0.548 (inactive) | -1.6e-05 (inactive) | 0.00457 (inactive) | 5.79% (inactive) | -12% (inactive)
CN(C)c1ccc(NC(=O)CSCc2nc3c(nnn3Cc3ccc(F)cc3)c(=O)[nH]2)cc1 | 579 | 7.1% (inactive) | -8.4% (inactive) | 105% | -72.4% (inactive) | 114% | -0.204 (inactive) | -6.4e-06 (inactive) | 0.00529 (inactive) | 10.7% (inactive) | 15.6% (inactive)
CCc1nc(C)c(-c2ccccc2)c(=O)[nH]1 | 211 | 0.8% (inactive) | 5.5% (inactive) | 97.2% | -99.3% (inactive) | 102% | -0.567 (inactive) | -7.1e-06 (inactive) | 0.00452 (inactive) | -0.853% (inactive) | 3.2% (inactive)
COc1cccc(CC(NC(C)=O)C(=O)NC2CCN(c3c4c(nc5ncnn35)CCC4)CC2)c1 (stereo not drawn) | 767 | -6.8% (inactive) | -4.2% (inactive) | 114% | -37.8% (inactive) | 140% | -0.464 (inactive) | -5.8e-05 (inactive) | 0.00506 (inactive) | 17.1% (inactive) | 22.9% (inactive)
Cc1oc(-c2ccccc2)cc1C(N)=O | 248 | 0% (inactive) | -1.4% (inactive) | 66.5% | 18.6% (inactive) | 97.7% | -0.548 (inactive) | -1.8e-05 (inactive) | 0.0055 (inactive) | 15.1% (inactive) | 3.48% (inactive)
CC(C(=O)N1CCc2ccccc21)N1CCc2ccccc2C1 (stereo not drawn) | 597 | -1% (inactive) | 16.1% (inactive) | 91.1% | -86.5% (inactive) | 99.9% | -0.455 (inactive) | 0.000133 (inactive) | 0.00595 (inactive) | 10.2% (inactive) | 22.3% (inactive)
COc1ccc(C2C3=C(CC(C)(C)CC3=O)Oc3ncn4nc(-c5cccnc5)nc4c32)cc1 (stereo not drawn) | 474 | 2.7% (inactive) | 2% (inactive) | 83.8% | -78.2% (inactive) | 144% | -0.327 (inactive) | -2.3e-05 (inactive) | 0.00713 (inactive) | -0.431% (inactive) | 17.2% (inactive)
COc1ccccc1NC(=O)C(O)C(O)C(=O)Nc1ccccc1OC (stereo not drawn) | 350 | 8.6% (inactive) | 2.9% (inactive) | 84.5% | -101% (inactive) | 101% | -0.351 (inactive) | -4.1e-05 (inactive) | 0.00694 (inactive) | -7.84% (inactive) | -0.666% (inactive)
COc1ccc(Cc2nc3ccc(S(N)(=O)=O)cc3[nH]2)cc1OC | 423 | -22.9% (inactive) | 18.8% (inactive) | 58.6% | 75.1% (active) | 59.2% | -0.553 (inactive) | -2.6e-05 (inactive) | 0.00712 (inactive) | 9.58% (inactive) | 8.25% (inactive)
CCCC(O)(CCN(C)C)c1ccc(OC)cc1 (stereo not drawn) | 701 | 6.7% (inactive) | 18.4% (inactive) | 95.2% | -50.6% (inactive) | 87.3% | -0.543 (inactive) | -8.4e-06 (inactive) | 0.00506 (inactive) | 21.2% (inactive) | 29.6% (inactive)
COc1ccc(-c2nc(N3CCCC3)[nH]c(=O)c2C#N)cc1 | 373 | -48.5% (inactive) | -7.1% (inactive) | 107% | -50.2% (inactive) | 114% | -0.471 (inactive) | -1.8e-05 (inactive) | 0.0047 (inactive) | 18.9% (inactive) | 13% (inactive)
CCOc1ccc(C(c2nnnn2Cc2ccccc2)N2CCN(C(=O)c3ccco3)CC2)cc1 (stereo not drawn) | 621 | -0.2% (inactive) | -6.3% (inactive) | 101% | 20% (inactive) | 104% | -0.492 (inactive) | -2.2e-06 (inactive) | 0.00546 (inactive) | -3.47% (inactive) | 9.07% (inactive)
O=C(O)C1C2CCC(C2)C1C(=O)NCCCn1ccnc1 (stereo not drawn) | 486 | 0% (inactive) | 18.3% (inactive) | 72.3% | 65.4% (active) | 65.1% | -0.491 (inactive) | -8.2e-05 (inactive) | 0.0041 (inactive) | -12.1% (inactive) | -16.7% (inactive)
Cc1ccc(S(=O)(=O)N(C)CC(=O)NC2CC(C)(C)NC(C)(C)C2)cc1 | 331 | -6.6% (inactive) | 6.2% (inactive) | 98.6% | 1.9% (inactive) | 89.8% | -0.555 (inactive) | -1.8e-05 (inactive) | 0.00697 (inactive) | 11.7% (inactive) | 22.6% (inactive)
C=C(c1ccc(O)cc1)c1ccc(O)cc1 | 447 | -0.5% (inactive) | -1.6% (inactive) | 123% | -75% (inactive) | 205% | -0.37 (inactive) | 1.7e-05 (inactive) | 0.00598 (inactive) | 13.9% (inactive) | 16.6% (inactive)
